From ChEMBL document CHEMBL1764999, “In vitro characterization of human peptide transporter hPEPT1 interactions and passive permeation studies of short cationic antimicrobial peptides” (J Med Chem, 2011)
≈ marks a conversion by molar mass, not a printed value. Square brackets hold non-standard residues; d marks the D form. Peptide text beside a SMILES is read from it. * marks the point of attachment. Phe(4-guanidino) = N=C(N)Nc1ccc(C[C@H](N)C(=O)O)cc1; Bip = N[C@@H](Cc1ccc(-c2ccccc2)cc1)C(=O)O; Dip = N[C@H](C(=O)O)C(c1ccccc1)c1ccccc1; NHBn = c1ccc(CN*)cc1

How the values were obtained:
Escherichia coli = test: Antibacterial activity against Escherichia coli by micro dilution method; assay type: functional
Staphylococcus aureus [1] = test: Antibacterial activity against methicillin-resistant Staphylococcus aureus by micro dilution method; assay type: functional
[2] = Apparent permeability of the compound by PAMPA; assay type: ADME
Staphylococcus aureus [3] = test: Antibacterial activity against Staphylococcus aureus by micro dilution method; assay type: functional
[4] = target: T1, Solute carrier family 15 member 1 (Homo sapiens) (UniProt P46059); test: Inhibition of human PEPT1 expressed in Xenopus laevis oocytes assessed as effect on glycylsarcosine-induced transport-associated flux rate current at 0.25 to 1 mM at -60 mV membrane potential by two-electrode voltage clamp method; assay type: cell-based; details: Oocyte
T1 sequence (whole entry): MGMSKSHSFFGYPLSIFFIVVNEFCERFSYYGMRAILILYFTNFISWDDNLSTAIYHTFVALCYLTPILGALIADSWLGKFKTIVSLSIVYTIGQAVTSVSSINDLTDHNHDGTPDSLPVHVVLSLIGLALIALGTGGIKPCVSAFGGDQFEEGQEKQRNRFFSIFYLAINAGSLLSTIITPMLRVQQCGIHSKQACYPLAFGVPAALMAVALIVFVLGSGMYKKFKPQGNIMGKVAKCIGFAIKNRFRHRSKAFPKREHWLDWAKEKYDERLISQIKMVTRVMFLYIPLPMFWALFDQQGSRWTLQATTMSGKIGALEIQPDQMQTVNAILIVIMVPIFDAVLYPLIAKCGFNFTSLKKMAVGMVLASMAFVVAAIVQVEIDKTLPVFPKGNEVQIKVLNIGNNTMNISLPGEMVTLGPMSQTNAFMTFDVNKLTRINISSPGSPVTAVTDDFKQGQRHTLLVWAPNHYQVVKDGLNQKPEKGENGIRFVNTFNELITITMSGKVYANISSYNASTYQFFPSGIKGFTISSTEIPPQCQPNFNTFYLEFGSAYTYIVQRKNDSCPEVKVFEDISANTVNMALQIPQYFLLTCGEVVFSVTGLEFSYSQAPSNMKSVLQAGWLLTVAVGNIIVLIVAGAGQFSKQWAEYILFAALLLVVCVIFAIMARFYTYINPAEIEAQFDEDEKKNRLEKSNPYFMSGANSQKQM
How it was run: (§1)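 The hPEPT1 cRNA-injected oocytes were clamped at -60 mV in Barth's solution with HEPES replaced by MES (pH 6.5), at room temperature. Currents from 1 mM Gly-Sar were recorded with and without test peptide (0.25-1.0 mM) at steady state. Flux used a 3.80 mm² surface. Inhibition is residual current as % of the Gly-Sar current. IC50 was fitted from mean inhibitions by Michaelis-Menten.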

[5] = target: T2, Solute carrier family 15 member 1 (Homo sapiens, UniProt P46059); test: Inhibition of human PEPT1 expressed in Xenopus laevis oocytes assessed as inhibition of glycylsarcosine-induced transport-associated current at -60 mV membrane potential by two-electrode voltage clamp method; assay type: cell-based, Oocyte; how it was run: as §1
T2 sequence (P46059 whole entry): T1 sequence (whole entry)

[6] = target: T1, Solute carrier family 15 member 1 (Homo sapiens); test: Inhibition of human PEPT1 expressed in Xenopus laevis oocytes assessed as Inhibition of glycylsarcosine-induced transport-associated current at 0.25 to 1 mM at -60 mV membrane potential by two-electrode voltage clamp method; assay type: cell-based; details: Oocyte; how it was run: as §1
[7] = target: T1, Solute carrier family 15 member 1 (Homo sapiens); test: Activity of human PEPT1 expressed in Xenopus laevis oocytes assessed as induction of transport-associated flux rate current at 1 mM at -60 mV membrane potential by two-electrode voltage clamp method; assay type: cell-based; details: Oocyte
How it was run: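 Oocytes were collagenase-treated (2.5 mg/mL, 70 min) and injected with ~25 ng hPEPT1 cRNA, then held 3-5 days at 17 °C. Superfused at room temperature with MES-buffered Barth's, pH 6.5, clamped at -60 mV. Current is the difference with vs without test peptide, taken 20-30 s after application. Flux in pmol/(s cm²) assumes a 3.80 mm² oocyte surface. Mean of three oocytes.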

Compound | MIC (Escherichia coli) | MIC (Staphylococcus aureus [1]) | Papp ([2]; read-out: Papp) | MIC (Staphylococcus aureus [3]) | Activity [4] | IC50 [5] | inhibition [6] | Activity [7] | Papp [2]
CC(C)(C)c1cc(C(C)(C)C)c2[nH]c(C(C)(C)C)c(C[C@H](N)C(=O)N[C@@H](CCCNC(=N)N)C(=O)NCCc3ccccc3)c2c1 | 10 µg/mL (≈ 15.8 µM) | 2.5 µg/mL (≈ 3.96 µM) | 5.27 ×10⁻⁶ cm/s | 2.5 µg/mL (≈ 3.96 µM) |  |  |  |  | 
CC(C)(C)c1cc(C(C)(C)C)c2[nH]c(C(C)(C)C)c(C[C@H](N)C(=O)N[C@@H](CCCNC(=N)N)C(N)=O)c2c1 | > 150 µg/mL | 15 µg/mL (≈ 28.4 µM) | 0.43 ×10⁻⁶ cm/s | 15 µg/mL (≈ 28.4 µM) | 34.8 pmol/(s.cm2) | 600 µM | 20.3% |  | 
CC(C)(C)c1cc(C(C)(C)C)c2[nH]c(C(C)(C)C)c(C[C@H](NC(=O)[C@@H](N)CCCNC(=N)N)C(=O)N[C@@H](CCCNC(=N)N)C(=O)NCc3ccccc3)c2c1 | 7.5 µg/mL (≈ 9.69 µM) | 2.5 µg/mL (≈ 3.23 µM) |  | 2.5 µg/mL (≈ 3.23 µM) |  |  |  |  | 
N=C(N)NCCC[C@H](NC(=O)[C@@H](N)CCCNC(=N)N)C(=O)N[C@@H](Cc1c[nH]c2ccccc12)C(=O)NCc1ccccc1 (H-Arg-Arg-Trp-NHBn) | > 150 µg/mL | 25 µg/mL (≈ 41.3 µM) | 0.96 ×10⁻⁶ cm/s | 75 µg/mL (≈ 124 µM) |  |  |  |  | 
N=C(N)NCCC[C@H](NC(=O)[C@H](Cc1ccccc1)NC(=O)[C@@H](N)CCCNC(=N)N)C(=O)NCc1ccccc1 (H-Arg-Phe-Arg-NHBn) | > 150 µg/mL | 75 µg/mL (≈ 132 µM) | 2.31 ×10⁻⁶ cm/s | 150 µg/mL (≈ 265 µM) |  |  |  |  | 
NC(=O)[C@H](CCCN=C(N)N)NC(=O)[C@H](Cc1c[nH]c2ccccc12)NC(=O)[C@@H](N)CCCN=C(N)N (H-Arg-Trp-Arg-NH2) | > 200 µg/mL |  | 2.37 ×10⁻⁶ cm/s | > 200 µg/mL | 61.8 pmol/(s.cm2) | 2700 µM | 15.1% |  | 
N=C(N)NCCC[C@H](NC(=O)[C@H](Cc1c[nH]c2ccccc12)NC(=O)[C@@H](N)CCCNC(=N)N)C(=O)NCc1ccccc1 (H-Arg-Trp-Arg-NHBn) | > 150 µg/mL | 25 µg/mL (≈ 41.3 µM) | 0.77 ×10⁻⁶ cm/s | 75 µg/mL (≈ 124 µM) | 3.8 pmol/(s.cm2) |  | 87.6% |  | 
N=C(N)NCCC[C@H](N)C(=O)N[C@@H](Cc1c[nH]c2ccccc12)C(=O)N[C@@H](Cc1ccc(NC(=N)N)cc1)C(=O)NCc1ccccc1 (H-Arg-Trp-[Phe(4-guanidino)]-NHBn) | > 150 µg/mL | 10 µg/mL (≈ 15.3 µM) | 0.47 ×10⁻⁶ cm/s | 50 µg/mL (≈ 76.5 µM) |  |  |  |  | 
N=C(N)NCCC[C@H](NC(=O)[C@H](Cc1ccc(-c2ccccc2)cc1)NC(=O)[C@@H](N)CCCNC(=N)N)C(N)=O (H-Arg-[Bip]-Arg-NH2) |  | 50 µg/mL (≈ 90.5 µM) | 0.01 ×10⁻⁶ cm/s | 200 µg/mL (≈ 362 µM) | 56.7 pmol/(s.cm2) |  | -3.3% |  | 
N=C(N)NCCC[C@H](NC(=O)[C@H](Cc1ccc(-c2ccccc2)cc1)NC(=O)[C@@H](N)CCCNC(=N)N)C(=O)NCc1ccccc1 (H-Arg-[Bip]-Arg-NHBn) | 100 µg/mL (≈ 156 µM) | 5 µg/mL (≈ 7.78 µM) | 0.01 ×10⁻⁶ cm/s | 5 µg/mL (≈ 7.78 µM) |  |  |  |  | 
N=C(N)NCCC[C@H](NC(=O)[C@@H](NC(=O)[C@@H](N)CCCNC(=N)N)C(c1ccccc1)c1ccccc1)C(N)=O (H-Arg-[Dip]-Arg-NH2) | > 150 µg/mL | > 150 µg/mL | 0.83 ×10⁻⁶ cm/s | 100 µg/mL (≈ 181 µM) |  |  |  |  | 
N=C(N)NCCC[C@H](NC(=O)[C@@H](NC(=O)[C@@H](N)CCCNC(=N)N)C(c1ccccc1)c1ccccc1)C(=O)NCc1ccccc1 (H-Arg-[Dip]-Arg-NHBn) | > 150 µg/mL | 10 µg/mL (≈ 15.6 µM) | 0.42 ×10⁻⁶ cm/s | 25 µg/mL (≈ 38.9 µM) |  |  |  |  | 
N=C(N)NCCC[C@H](N)C(=O)N[C@@H](Cc1ccc(NC(=N)N)cc1)C(=O)N[C@@H](Cc1c[nH]c2ccccc12)C(=O)NCc1ccccc1 (H-Arg-[Phe(4-guanidino)]-Trp-NHBn) | > 150 µg/mL | 15 µg/mL (≈ 22.9 µM) | 0.38 ×10⁻⁶ cm/s | 50 µg/mL (≈ 76.5 µM) |  |  |  |  | 
NCCCC[C@H](NC(=O)[C@H](Cc1ccc(-c2ccccc2)cc1)NC(=O)[C@@H](N)CCCCN)C(N)=O (H-Lys-[Bip]-Lys-NH2) |  |  | 0.06 ×10⁻⁶ cm/s | > 200 µg/mL |  |  |  |  | 
NCCCC[C@H](NC(=O)[C@H](Cc1ccc(-c2ccccc2)cc1)NC(=O)[C@@H](N)CCCCN)C(=O)NCc1ccccc1 (H-Lys-[Bip]-Lys-NHBn) | > 150 µg/mL | 25 µg/mL (≈ 42.6 µM) | 0.26 ×10⁻⁶ cm/s | 15 µg/mL (≈ 25.6 µM) |  |  |  |  | 
NC(N)=NCCC[C@H](NC(=O)[C@@H](N)Cc1c[nH]c2ccccc12)C(=O)NCc1ccccc1 (H-Trp-Arg-NHBn) |  |  |  |  |  |  |  | 1.2% | 
N=C(N)NCCC[C@H](NC(=O)[C@@H](N)Cc1c[nH]c2ccccc12)C(=O)O (H-Trp-Arg-OH) |  |  |  |  |  |  |  | 43.5% | 
N=C(N)NCCC[C@H](NC(=O)[C@@H](N)Cc1ccc(-c2ccccc2)cc1)C(=O)O (H-[Bip]-Arg-OH) |  |  |  |  |  |  |  | 10.7% | 
COC(=O)[C@H](CCCN=C(N)N)NC(=O)[C@@H](N)Cc1ccc(-c2ccccc2)cc1 (H-[Bip]-Arg-OMe) | > 200 µg/mL |  | 1.06 ×10⁻⁶ cm/s | 150 µg/mL (≈ 365 µM) | 57.2 pmol/(s.cm2) |  | 10.4% |  | 
N=C(N)Nc1ccc(C[C@H](NC(=O)[C@H](Cc2ccc(-c3ccccc3)cc2)NC(=O)[C@@H](N)Cc2ccc(NC(=N)N)cc2)C(=O)NCc2ccccc2)cc1 (H-[Phe(4-guanidino)]-[Bip]-[Phe(4-guanidino)]-NHBn) | 75 µg/mL (≈ 102 µM) | 5 µg/mL (≈ 6.77 µM) | 0.9 ×10⁻⁶ cm/s | < 2.5 µg/mL |  |  |  |  | 
NS(=O)(=O)c1cc2c(cc1Cl)N=CNS2(=O)=O [CHLOROTHIAZIDE] |  |  |  |  |  |  |  |  | 0.03 ×10⁻⁶ cm/s
COCCc1ccc(OCC(O)CNC(C)C)cc1 (stereo not given) [METOPROLOL] |  |  | 3.23 ×10⁻⁶ cm/s |  |  |  |  |  | 
CC(C)(C)NCC(O)c1cc(O)cc(O)c1 (stereo not given) [TERBUTALINE] |  |  | 0.4 ×10⁻⁶ cm/s |  |  |  |  |  | 
